# Source: ChEMBL document CHEMBL5696442, “Discovery of type II inhibitors of TGFβ-activated kinase 1 (TAK1) and mitogen-activated protein kinase kinase kinase kinase 2 (MAP4K2)” (J Med Chem, 2015)
# Columns and labels:
# [1] = molecular target: Tyrosine-protein kinase Fes/Fps (Homo sapiens, UniProt P07332); assay: Inhibition of FES Lys1 labeling site in human Huh-7 cell lysate at 1 uM by KiNativ Profiling analysis relative to control; format: subcellular
# [2] = Inhibition of IL-1 induced p38 MAPK phosphorylation level in wild type mouse MEF cells at 500 nM incubated for 1 hr followed by IL-1 stimulation by Western blot analysis relative to control; format: functional
# [3] = molecular target: Tyrosine-protein kinase Yes (Homo sapiens) (UniProt P07947); assay: Inhibition of YES ACT labeling site in human A-375 cells at 0.5 uM by KiNativ Profiling analysis relative to control; format: cell-based
# Sequence of Tyrosine-protein kinase Yes (Homo sapiens) (P07947 2-543 limits assumed): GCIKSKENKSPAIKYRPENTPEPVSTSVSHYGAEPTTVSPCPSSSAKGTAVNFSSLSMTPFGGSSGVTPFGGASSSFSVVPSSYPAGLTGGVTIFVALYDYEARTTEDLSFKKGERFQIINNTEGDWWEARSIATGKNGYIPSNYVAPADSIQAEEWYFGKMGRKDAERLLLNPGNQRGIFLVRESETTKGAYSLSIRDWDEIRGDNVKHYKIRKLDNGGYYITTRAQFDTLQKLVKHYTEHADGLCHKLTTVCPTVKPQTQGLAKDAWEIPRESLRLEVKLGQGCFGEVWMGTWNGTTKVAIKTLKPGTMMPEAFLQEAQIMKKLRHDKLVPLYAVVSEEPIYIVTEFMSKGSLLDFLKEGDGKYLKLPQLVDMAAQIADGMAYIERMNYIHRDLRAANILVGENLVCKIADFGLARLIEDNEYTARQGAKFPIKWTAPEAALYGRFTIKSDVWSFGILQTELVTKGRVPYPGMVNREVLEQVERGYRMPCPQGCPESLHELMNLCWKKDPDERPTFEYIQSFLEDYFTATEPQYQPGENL
# [4] = molecular target: T1, Serine/threonine-protein kinase TBK1 (Homo sapiens) (UniProt Q9UHD2); assay: Inhibition of TBK1 Lys2 labeling site in human A-375 cells at 0.05 uM by KiNativ Profiling analysis relative to control; format: cell-based
# T1 sequence (whole entry): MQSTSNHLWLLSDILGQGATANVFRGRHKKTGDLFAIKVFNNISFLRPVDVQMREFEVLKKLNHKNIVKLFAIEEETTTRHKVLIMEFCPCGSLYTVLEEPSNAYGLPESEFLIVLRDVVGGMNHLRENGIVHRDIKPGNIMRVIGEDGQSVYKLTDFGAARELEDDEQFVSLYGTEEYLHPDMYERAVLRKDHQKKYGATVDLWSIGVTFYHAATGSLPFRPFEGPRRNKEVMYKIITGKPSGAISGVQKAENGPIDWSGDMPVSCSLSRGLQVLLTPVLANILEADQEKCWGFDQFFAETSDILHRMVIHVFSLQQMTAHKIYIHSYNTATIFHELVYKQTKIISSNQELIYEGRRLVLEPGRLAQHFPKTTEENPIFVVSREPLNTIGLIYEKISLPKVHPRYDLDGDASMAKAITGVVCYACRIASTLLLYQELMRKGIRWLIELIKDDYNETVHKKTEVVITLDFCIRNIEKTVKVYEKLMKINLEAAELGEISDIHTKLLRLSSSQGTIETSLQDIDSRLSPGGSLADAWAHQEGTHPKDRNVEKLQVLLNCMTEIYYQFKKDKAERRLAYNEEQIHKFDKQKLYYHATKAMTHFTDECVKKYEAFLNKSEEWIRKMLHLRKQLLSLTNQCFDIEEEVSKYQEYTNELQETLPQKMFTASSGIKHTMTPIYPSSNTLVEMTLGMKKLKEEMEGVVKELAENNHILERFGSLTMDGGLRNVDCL
# [5] = molecular target: DNA-PK/Ku70/Ku85 (Homo sapiens) (UniProt P78527+P12956+P13010); assay: Inhibition of DNAPK ATP labeling site harbouring KGGSWIQEINVAEKNWYPR in human A-375 cells at 0.05 uM by KiNativ Profiling analysis relative to control; format: cell-based
# [6] = molecular target: Receptor tyrosine-protein kinase erbB-3 (Homo sapiens) (UniProt P21860); assay: Inhibition of HER3/ErbB3 ACT labeling site in human A-375 cells at 0.05 uM by KiNativ Profiling analysis relative to control; format: cell-based
# [7] = molecular target: Tyrosine-protein kinase ABL2 (Homo sapiens, UniProt P42684); assay: Inhibition of ARG ACT labeling site in human A-375 cells at 5 uM by KiNativ Profiling analysis relative to control; format: cell-based
# In short: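 Intact A375 melanoma cells were treated with compound at 5 or 0.5 μM, then lysed. Lysate kinases were labeled with a lysine-reactive ATP or ADP-biotin probe (KiNativ). Inhibition is read as protection of each kinase labeling site from probe labeling.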
# [8] = molecular target: Dual specificity mitogen-activated protein kinase kinase 1 (Homo sapiens) (UniProt Q02750); assay: Inhibition of MAP2K1 Lys2 labeling site harbouring IMHRDVKPSNILVNSR in human A-375 cells at 0.5 uM by KiNativ Profiling analysis relative to control; format: cell-based
# Sequence of Dual specificity mitogen-activated protein kinase kinase 1 (Homo sapiens) (Q02750 whole entry): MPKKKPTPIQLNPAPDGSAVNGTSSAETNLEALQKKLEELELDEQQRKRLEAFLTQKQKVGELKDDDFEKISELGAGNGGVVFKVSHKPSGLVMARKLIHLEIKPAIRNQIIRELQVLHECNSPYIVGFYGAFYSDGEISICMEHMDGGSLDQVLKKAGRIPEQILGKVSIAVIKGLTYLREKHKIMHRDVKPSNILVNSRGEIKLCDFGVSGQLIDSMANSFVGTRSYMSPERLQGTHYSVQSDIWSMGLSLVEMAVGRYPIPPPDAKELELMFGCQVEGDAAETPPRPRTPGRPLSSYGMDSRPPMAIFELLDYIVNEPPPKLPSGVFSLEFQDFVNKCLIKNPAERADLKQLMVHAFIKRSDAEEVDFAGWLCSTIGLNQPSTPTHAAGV
# [9] = molecular target: Serine/threonine-protein kinase WNK1 (Homo sapiens) (UniProt Q9H4A3); assay: Inhibition of Wnk1 Lys2 labeling site in human A-375 cells at 0.05 uM by KiNativ Profiling analysis relative to control; format: cell-based
# Sequence of Serine/threonine-protein kinase WNK1 (Homo sapiens) (Q9H4A3 whole entry, looked up): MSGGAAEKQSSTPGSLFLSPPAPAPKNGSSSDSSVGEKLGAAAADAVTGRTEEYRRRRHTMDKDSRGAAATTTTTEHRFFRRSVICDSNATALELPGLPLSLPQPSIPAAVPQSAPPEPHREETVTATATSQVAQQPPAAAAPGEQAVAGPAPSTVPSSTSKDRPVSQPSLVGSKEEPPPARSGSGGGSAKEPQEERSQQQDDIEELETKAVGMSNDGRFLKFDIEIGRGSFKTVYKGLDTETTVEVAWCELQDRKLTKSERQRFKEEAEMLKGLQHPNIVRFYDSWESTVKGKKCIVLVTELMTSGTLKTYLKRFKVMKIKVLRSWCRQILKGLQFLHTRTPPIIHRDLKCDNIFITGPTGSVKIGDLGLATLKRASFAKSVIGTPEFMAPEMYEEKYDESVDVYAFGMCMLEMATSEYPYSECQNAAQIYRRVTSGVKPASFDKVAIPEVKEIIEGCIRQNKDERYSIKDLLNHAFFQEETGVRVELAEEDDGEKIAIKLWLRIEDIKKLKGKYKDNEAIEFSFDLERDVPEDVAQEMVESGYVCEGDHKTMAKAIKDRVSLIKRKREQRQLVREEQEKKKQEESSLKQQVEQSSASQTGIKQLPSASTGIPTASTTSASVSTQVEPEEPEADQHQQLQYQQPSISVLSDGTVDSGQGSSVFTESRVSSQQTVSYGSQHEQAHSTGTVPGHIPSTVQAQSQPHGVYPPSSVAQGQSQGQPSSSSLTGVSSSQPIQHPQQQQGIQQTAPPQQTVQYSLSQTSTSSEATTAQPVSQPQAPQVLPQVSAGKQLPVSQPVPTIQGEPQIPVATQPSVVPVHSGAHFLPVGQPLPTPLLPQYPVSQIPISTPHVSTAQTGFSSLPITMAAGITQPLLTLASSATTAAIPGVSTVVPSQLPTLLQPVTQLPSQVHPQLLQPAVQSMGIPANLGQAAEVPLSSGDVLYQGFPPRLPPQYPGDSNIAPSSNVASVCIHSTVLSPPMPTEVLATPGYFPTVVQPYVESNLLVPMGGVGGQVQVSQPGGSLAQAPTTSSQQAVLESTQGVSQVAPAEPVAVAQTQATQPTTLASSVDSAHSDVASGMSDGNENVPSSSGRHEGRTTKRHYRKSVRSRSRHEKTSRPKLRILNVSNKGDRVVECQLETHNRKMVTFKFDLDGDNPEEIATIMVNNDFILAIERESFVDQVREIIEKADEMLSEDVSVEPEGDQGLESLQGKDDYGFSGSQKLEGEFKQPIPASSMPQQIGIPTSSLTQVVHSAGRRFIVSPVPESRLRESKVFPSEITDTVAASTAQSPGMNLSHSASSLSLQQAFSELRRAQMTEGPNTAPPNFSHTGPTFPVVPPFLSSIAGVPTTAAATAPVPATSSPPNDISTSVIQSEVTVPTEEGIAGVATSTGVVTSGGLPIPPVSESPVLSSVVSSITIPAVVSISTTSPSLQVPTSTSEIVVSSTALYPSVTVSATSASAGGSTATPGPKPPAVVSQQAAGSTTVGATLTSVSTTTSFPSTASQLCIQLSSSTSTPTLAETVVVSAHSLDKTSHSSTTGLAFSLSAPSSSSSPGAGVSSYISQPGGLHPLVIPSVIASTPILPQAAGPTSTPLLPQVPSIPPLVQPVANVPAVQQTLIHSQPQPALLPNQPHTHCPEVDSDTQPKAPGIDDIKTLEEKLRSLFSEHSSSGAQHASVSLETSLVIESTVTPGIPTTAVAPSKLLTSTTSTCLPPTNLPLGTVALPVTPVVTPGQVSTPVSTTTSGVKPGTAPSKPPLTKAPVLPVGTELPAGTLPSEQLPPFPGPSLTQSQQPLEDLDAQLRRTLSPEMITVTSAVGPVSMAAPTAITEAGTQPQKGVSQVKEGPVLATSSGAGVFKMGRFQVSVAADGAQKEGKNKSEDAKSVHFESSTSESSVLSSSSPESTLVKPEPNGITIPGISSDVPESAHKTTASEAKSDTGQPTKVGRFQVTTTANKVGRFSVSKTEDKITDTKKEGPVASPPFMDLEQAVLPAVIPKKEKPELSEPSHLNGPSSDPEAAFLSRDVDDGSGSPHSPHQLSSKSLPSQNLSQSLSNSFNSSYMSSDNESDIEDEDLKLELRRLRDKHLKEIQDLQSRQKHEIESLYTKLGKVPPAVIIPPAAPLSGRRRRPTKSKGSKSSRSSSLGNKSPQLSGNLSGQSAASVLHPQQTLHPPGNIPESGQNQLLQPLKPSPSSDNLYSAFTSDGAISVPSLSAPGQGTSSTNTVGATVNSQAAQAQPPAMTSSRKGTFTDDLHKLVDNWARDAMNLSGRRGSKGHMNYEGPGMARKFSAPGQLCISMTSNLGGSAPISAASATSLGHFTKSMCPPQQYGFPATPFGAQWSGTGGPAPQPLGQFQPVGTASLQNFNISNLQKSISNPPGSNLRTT
# [10] = molecular target: Cyclin-dependent kinase 11B (Homo sapiens) (UniProt P21127); assay: Inhibition of CDK11 Lys2 labeling site in human A-375 cells at 5 uM by KiNativ Profiling analysis relative to control; format: cell-based
# In short: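 Live A375 melanoma cells were treated with compound at 5 or 0.5 μM. The cells were then lysed, and the lysates were labeled with a lysine-reactive ATP or ADP-biotin acyl probe (KiNativ). Inhibition is the compound's protection of each kinase labeling-site peptide from probe labeling, relative to untreated control.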
# [11] = molecular target: Mitogen-activated protein kinase kinase kinase 11 (Homo sapiens) (UniProt Q16584); assay: Inhibition of MLK3 Lys2 labeling site in human A-375 cells at 0.5 uM by KiNativ Profiling analysis relative to control; format: cell-based
# Sequence of Mitogen-activated protein kinase kinase kinase 11 (Homo sapiens) (Q16584 whole entry, looked up): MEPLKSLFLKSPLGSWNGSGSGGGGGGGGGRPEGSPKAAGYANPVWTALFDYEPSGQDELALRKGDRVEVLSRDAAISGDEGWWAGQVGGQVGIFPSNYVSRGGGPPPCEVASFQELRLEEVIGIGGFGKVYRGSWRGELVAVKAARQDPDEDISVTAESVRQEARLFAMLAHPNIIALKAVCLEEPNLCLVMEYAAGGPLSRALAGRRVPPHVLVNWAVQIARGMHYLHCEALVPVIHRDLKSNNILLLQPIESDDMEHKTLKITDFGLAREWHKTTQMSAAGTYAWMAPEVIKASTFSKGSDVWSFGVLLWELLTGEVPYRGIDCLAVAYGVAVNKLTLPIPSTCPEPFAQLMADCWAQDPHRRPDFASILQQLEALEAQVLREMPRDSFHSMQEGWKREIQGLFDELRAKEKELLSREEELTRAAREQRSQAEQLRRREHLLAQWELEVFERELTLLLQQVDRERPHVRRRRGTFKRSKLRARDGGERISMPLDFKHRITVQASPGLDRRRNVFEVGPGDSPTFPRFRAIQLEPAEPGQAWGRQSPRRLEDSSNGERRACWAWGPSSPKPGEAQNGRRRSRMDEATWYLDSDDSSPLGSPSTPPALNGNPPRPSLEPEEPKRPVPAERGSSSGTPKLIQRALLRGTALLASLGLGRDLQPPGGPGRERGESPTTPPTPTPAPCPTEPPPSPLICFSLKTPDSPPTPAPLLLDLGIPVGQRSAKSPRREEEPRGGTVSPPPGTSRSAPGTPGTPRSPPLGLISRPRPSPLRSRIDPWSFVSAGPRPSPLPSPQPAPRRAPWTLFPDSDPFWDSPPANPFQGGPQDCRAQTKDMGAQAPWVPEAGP
# [12] = molecular target: Dual specificity mitogen-activated protein kinase kinase 1 (Homo sapiens) (UniProt Q02750); assay: Inhibition of MAP2K1 Lys2 labeling site harbouring DVKPSNILVNSR in human A-375 cells at 0.05 uM by KiNativ Profiling analysis relative to control; format: cell-based
# [13] = Inhibition of KHS1 Lys2 labeling site in human A-375 cells at 0.5 uM by KiNativ Profiling analysis relative to control; details: condition cancer
# Sequence of Tyrosine-protein kinase Fes/Fps (P07332 whole entry): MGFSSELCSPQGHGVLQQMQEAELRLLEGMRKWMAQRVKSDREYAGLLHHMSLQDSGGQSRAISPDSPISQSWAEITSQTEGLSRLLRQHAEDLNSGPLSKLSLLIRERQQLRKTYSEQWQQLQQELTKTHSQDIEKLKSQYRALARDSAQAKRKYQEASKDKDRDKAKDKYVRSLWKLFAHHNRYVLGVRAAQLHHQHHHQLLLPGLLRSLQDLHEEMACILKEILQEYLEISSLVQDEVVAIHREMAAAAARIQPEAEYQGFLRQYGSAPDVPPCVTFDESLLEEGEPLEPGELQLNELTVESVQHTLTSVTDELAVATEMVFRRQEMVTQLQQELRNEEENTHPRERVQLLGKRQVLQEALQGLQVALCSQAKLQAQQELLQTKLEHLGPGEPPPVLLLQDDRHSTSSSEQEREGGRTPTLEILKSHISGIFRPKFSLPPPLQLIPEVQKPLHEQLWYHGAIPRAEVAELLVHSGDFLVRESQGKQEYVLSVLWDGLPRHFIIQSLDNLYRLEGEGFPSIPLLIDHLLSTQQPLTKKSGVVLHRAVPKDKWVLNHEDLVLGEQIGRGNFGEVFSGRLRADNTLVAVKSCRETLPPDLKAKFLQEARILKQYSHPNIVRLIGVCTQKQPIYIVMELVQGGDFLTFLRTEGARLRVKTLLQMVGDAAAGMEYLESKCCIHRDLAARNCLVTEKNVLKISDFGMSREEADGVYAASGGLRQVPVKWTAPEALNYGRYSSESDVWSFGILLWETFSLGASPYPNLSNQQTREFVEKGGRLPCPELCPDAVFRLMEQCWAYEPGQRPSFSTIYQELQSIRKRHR
SMILES,inhibition [1] [%],inhibition at 0.5 µM [2] [%],inhibition [3] [%],inhibition [4] [%],inhibition [5] [%],inhibition [6] [%],inhibition [7] [%],inhibition [8] [%],inhibition [9] [%],inhibition [10] [%],inhibition [11] [%],inhibition [12] [%],inhibition at 0.5 µM [13] [%]
CNc1cc(Oc2cc(C(=O)Nc3cc(N4CCN(C)CC4)cc(C(F)(F)F)c3)ccc2C)ncn1,11.2,50,,,,,,,,,,,
CCN1CCN(Cc2ccc(NC(=O)c3ccc(C)c(Oc4ccnc5[nH]ccc45)c3)cc2C(F)(F)F)CC1,,,36.5,29.2,6.7,4.1,> 98,28.4,-3.5,18,0.3,6.1,-0.3
CNc1cc(Oc2cc(C(=O)Nc3cc(-n4cnc(C)c4)cc(C(F)(F)F)c3)ccc2C)ncn1,20,50,,,,,,,,,,,
CCN1CCN(Cc2ccc(NC(=O)c3ccc(C)c(/C=C/c4cnc5[nH]ccc5c4OC)c3)cc2C(F)(F)F)CC1,,,72.6,19.8,-3.2,11.2,> 98,19.2,7.1,16.9,10.5,-8.3,36
